# Measurements taken from ChEMBL document CHEMBL1129329, “Structure-activity studies of 6-substituted decahydroisoquinoline-3-carboxylic acid AMPA receptor antagonists. 2. Effects of distal acid bioisosteric substitution, absolute stereochemical preferences, and in vivo activity” (J Med Chem, 1996).
# pIC50: −log10 of the molar value.
# Experiments:
# Mus musculus [1] = test: Effective dose to block maximal electroshock-induced convulsions in mice, administered intraperitoneally; assay type: functional; settings: ip
# Mus musculus [2] = test: (§1) Effective dose to produce neurological impairments in mice using the horizontal screen assay, administered intraperitoneally; assay type: functional; settings: ip
# Procedure, shortened: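 Mice dosed intraperitoneally 30 min before testing were placed on a horizontal screen, which was then turned upside down. Unimpaired mice climb back to the top within 2 min; failure indicates neurological impairment. This was done before MES testing.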
# Mus musculus [3] = test: Effective dose to block ATPA-induced muscle rigidity in mice at a dose of 30 mg/kg administered intraperitoneally; settings: ip
# Glutamate NMDA receptor [4] = test: Affinity of [3H]-CGS- 19755 radioligand to rat N-methyl-D-aspartate (NMDA) receptor; assay type: protein-complex assay
# [5] = biological target: Glutamate receptor ionotropic, kainate; test: Binding affinity against Ionotropic glutamate receptor kainate using [3H]-Kainic acid 19755 radioligand; assay type: protein-complex assay
# Procedure, shortened: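 Displacement of radioligand binding in rat cortical tissue: [3H]AMPA for AMPA sites, [3H]kainic acid for kainate sites. Assays run in triplicate unless otherwise indicated; some IC50 values come from a single assay.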
# Glutamate NMDA receptor [6] = test: Compound was tested for NMDA receptor antagonistic activity by measuring its ability to inhibit depolarizations induced by 40 uM NMDA in rat cortical slice preparation.; assay type: functional
# [7] = biological target: T1, Glutamate receptor ionotropic, AMPA (Rattus norvegicus, UniProt P19490+P19491+P19492+P19493); test: Compound was tested for Ionotropic glutamate receptor AMPA antagonistic activity by measuring its ability to inhibit depolarizations induced by 40 uM AMPA in rat cortical slice preparation.; assay type: functional
# [8] = biological target: T1, Glutamate receptor ionotropic, AMPA; test: Binding affinity against Ionotropic glutamate receptor AMPA using [3H]AMPA 19755 radioligand; assay type: protein-complex assay
# Glutamate NMDA receptor [9] = test: Antagonism at NMDA receptor by inhibition of depolarizations induced by 40 uM NMDA in rat cortical slice preparation.; assay type: functional
# [10] = biological target: T1, Glutamate receptor ionotropic, AMPA; test: Antagonism at AMPA receptor by inhibition of depolarizations induced by 40 uM AMPA in rat cortical slice preparation.; assay type: functional
# [11] = biological target: Glutamate receptor ionotropic, kainate; test: Antagonism at Ionotropic glutamate receptor kainate by inhibition of depolarizations induced by 10 uM kainic acid in rat cortical slice preparation.; assay type: functional
# [12] = biological target: T1, Glutamate receptor ionotropic, AMPA; test: Compound was tested for AMPA receptor antagonistic activity by measuring its ability to inhibit depolarizations induced by 10 uM quisqualic acid in rat cortical slice preparation.; assay type: functional
# [13] = biological target: Glutamate receptor ionotropic, kainate; test: Compound was tested for Ionotropic glutamate receptor kainate antagonistic activity by measuring its ability to inhibit depolarizations induced by 10 uM kainic acid in rat cortical slice preparation.; assay type: functional
# Mus musculus [14] = test: as §1; assay type: functional; settings: ip; remark: listed apart in the source
# Procedure, shortened: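 Mice dosed ip 30 min beforehand are placed on a horizontal screen, which is then turned upside down. Unimpaired mice climb back to the top within 2 min.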
# Mus musculus [15] = test: Effective dose to block ATPA-induced muscle rigidity in mice at a dose of 30mg/kg, administered intravenously; assay type: functional; settings: iv
# Procedure, shortened: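 Mice given test agent ip 30 min before iv challenge with ATPA (30 mg/kg), a systemic AMPA agonist that produces characteristic muscle rigidity.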
# Mus musculus [16] = test: Effective dose to block lethality induced by 200 mg/kg ip dose of NMDA; assay type: functional; settings: route intraperitoneal
# Procedure, shortened: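 Mice dosed ip 30 min before a 200 mg/kg ip NMDA challenge; protection from lethality recorded and ED50 (mg/kg, ip) derived.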
SMILES,pIC50 (Glutamate NMDA receptor [4]),pIC50 [5],pIC50 (Glutamate NMDA receptor [6]),pIC50 [7],pIC50 [8],also measured
O=C(O)[C@@H]1C[C@H]2C[C@@H](CCCc3nnn[nH]3)CC[C@H]2CN1,–,–,–,–,–,ED50 (Mus musculus [1]): > 100 mg/kg; ED50 (Mus musculus [2]): > 100 mg/kg; ED50 (Mus musculus [3]): > 100 mg/kg
O=C(O)[C@@H]1C[C@H]2C[C@@H](CCc3nn[nH]n3)CC[C@H]2CN1 (racemic) [TEZAMPANEL ANHYDROUS],–,–,–,–,–,ED50 (Mus musculus [1]): 9 mg/kg; ED50 (Mus musculus [2]): 19.6 mg/kg; ED50 (Mus musculus [3]): 3.6 mg/kg
O=C(O)[C@@H]1C[C@H]2C[C@H](CSc3nn[nH]n3)CC[C@H]2CN1 (stereo in doubt; (+/-)28),4.32,4.43,< 4.00,5.21,5.31,–
O=C(O)[C@@H]1C[C@H]2C[C@@H](CSc3nn[nH]n3)CC[C@H]2CN1 (racemic),4.53,4.52,< 4.00,4.70,6.05,–
CCOC(=O)[C@@H]1C[C@H]2C[C@@H](CCc3cc(OC)no3)CC[C@H]2CN1C(=O)OC,< 4.00,–,–,–,–,pIC50 (Glutamate NMDA receptor [9]): < 4.00
O=C(O)CC[C@H]1CC[C@H]2CN[C@H](C(=O)O)C[C@H]2C1,4.36,< 4.00,–,–,4.56,ED50 (Mus musculus [1]): > 100 mg/kg; pIC50 [11]: < 4.00; ED50 (Mus musculus [2]): > 100 mg/kg; pIC50 [12]: 4.38; pIC50 (Glutamate NMDA receptor [9]): 4.24; ED50 (Mus musculus [3]): > 100 mg/kg
O=C(O)[C@H]1C[C@@H]2C[C@H](CSc3nn[nH]n3)CC[C@@H]2CN1,< 5.00,< 4.00,< 4.00,4.70,4.66,pIC50 [13]: < 4.50
O=C(O)[C@@H]1C[C@H]2C[C@H](CCS(=O)(=O)O)CC[C@H]2CN1,< 4.00,< 4.00,–,–,< 4.00,pIC50 [11]: < 4.00; pIC50 [10]: < 4.00; pIC50 (Glutamate NMDA receptor [9]): < 4.00
O=C(O)[C@@H]1C[C@H]2C[C@H](CSc3nn[nH]n3)CC[C@H]2CN1 (stereo in doubt; (-)28),4.53,< 4.00,4.21,< 4.00,4.15,pIC50 [13]: < 4.00
O=C(O)CC[C@@H]1CC[C@H]2CN[C@H](C(=O)O)C[C@H]2C1,< 4.00,< 4.00,–,–,< 4.00,pIC50 [11]: < 4.00; pIC50 [10]: < 4.00; pIC50 (Glutamate NMDA receptor [9]): < 4.00
O=C(O)[C@@H]1C[C@H]2C[C@@H](c3nnn[nH]3)CC[C@H]2CN1,–,–,–,–,–,ED50 (Mus musculus [1]): 24.1 mg/kg; ED50 (Mus musculus [15]): 44.5 mg/kg; ED50 (Mus musculus [16]): 19.4 mg/kg

# Continued, in another order:
pIC50 (Glutamate NMDA receptor [4]),pIC50 [5],pIC50 (Glutamate NMDA receptor [6]),pIC50 [7],pIC50 [8],SMILES,also measured
4.11,–,–,–,–,O=C(O)[C@@H]1C[C@H]2C[C@H](CCc3nnn[nH]3)CC[C@H]2CN1 (stereo in doubt; (-)49),–
4.92,4.55,–,–,4.85,O=C(O)[C@@H]1C[C@H]2C[C@@H](CCc3nn[nH]n3)CC[C@H]2CN1 [TEZAMPANEL ANHYDROUS],pIC50 [10]: 5.74
–,4.06,–,–,4.50,O=C(O)[C@@H]1C[C@H]2C[C@H](CCc3nnn[nH]3)CC[C@H]2CN1 (stereo in doubt; (+)49),pIC50 [11]: 4.54; pIC50 [10]: 4.66
< 4.00,4.55,< 4.00,5.05,4.75,O=C(O)[C@H]1C[C@@H]2C[C@@H](CSc3nn[nH]n3)CC[C@@H]2CN1,pIC50 [13]: 4.54
4.74,4.80,4.64,5.85,6.22,O=C(O)[C@@H]1C[C@H]2C[C@@H](CSc3nn[nH]n3)CC[C@H]2CN1,ED50 (Mus musculus [1]): 8.5 mg/kg; pIC50 [13]: < 4.50; ED50 (Mus musculus [14]): 20.1 mg/kg; ED50 (Mus musculus [3]): 8.1 mg/kg
–,< 4.00,–,–,< 4.00,O=C(O)[C@H]1C[C@@H]2C[C@H](CCc3nnn[nH]3)CC[C@@H]2CN1,pIC50 [11]: < 4.00; pIC50 [10]: < 4.00
